Assay outcomes as filed in PubChem BioAssay.
HSF1 activator – HSF-1 activators, primary screen, NIH3T3-HGL cells, MG132 stress, luminescence, single point | activation, % at 9 µM | NIH3T3-HGL HSF-1 luciferase reporter, 8 h; 100% = twice DMSO control signal | 1.7% of 300,000 active;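 active = mean replicate activation of at least 50% with a set share of replicates each reaching 50%; inconclusive = only one of those two conditions met; inactive = mean below 50% and too few replicates reaching it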
Hsp70 activator – Hsp70 transcriptional activators, primary screen, cell-based, HeLa, Hsp70 promoter luciferase, luminescence, 10 µM | HeLa Hsp70 promoter luciferase reporter; scaled: vehicle 0, proteasome-inhibitor control 100% | activation, % at 10 µM | 0.04% of 200,000 active;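 active = activation above the mean across all tested compounds plus 3 SD, cutoff set per campaign, cut at about 5.5% in these data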
T cruzi inh – inhibitors of intracellular T. cruzi growth, primary screen, luminescence, NIH3T3 host cells | inhibition, % (no concentration beside the values) | T. cruzi beta-gal in NIH3T3, 90 h | 1.4% of 300,000 active;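 active = mean inhibition across valid replicates above about 55%, limit read from the data; inconclusive = mean below that limit but half or more replicates reach it; inactive = mean below it, under half of replicates reach it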;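 note: signal also drops with host cell toxicity which is not excluded here; higher percent means less beta-gal luminescence so fewer parasites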
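Read-out: Parasite load inhibition, % | Test system: Mouse NIH/3T3 fibroblasts infected with β-gal-expressing T. cruzi Tulahuen C4 | Amount: 5,000 cells/well | Medium: DMEM, 2% fetal bovine serum | Signal: GalScreen β-gal luminescence, detergent lysis, 60 min | Timing: 3 h attach, ≥90 h co-culture | Also added: Tulahuen C4 trypomastigotes, 5000/well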
HSF1 inh – HSF1 inhibitors in luciferase reporter cells, primary screen, cell-based, NIH3T3, luminescence; 0.77% of 300,000 active; NIH3T3-HGL HSE-luciferase, MG132-induced, luminescence 8 h; hits give low values; activity change, negative = inhibition, % at 7.5 µM (by protocol); AID 2098, 2009;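 active = more than half of replicate wells show activity change below -50%, luminescence cut by over half; inconclusive = some wells, but at most half, below -50%; inactive = no replicate well below -50%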;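 note: luciferase reports HSF-1 transcriptional activity via heat shock element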
Lmaj promast – Leishmania major promastigote growth inhibition, primary screen | 9% of 200,000 active | inhibition, % at 10 µM | AID 1063, 2008 | Leishmania major promastigotes, resazurin fluorescence viability; in the data active = inhibition above about 50%;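 note: promastigotes grown with compound for 44 hours at 28 °C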
Numbers stand for hits; n = inactive; u = inconclusive; x = not tested or not shown. This excerpt belongs to a sample that is enriched for hits.

SMILES	HSF1 activator	Hsp70 activator	T cruzi inh	HSF1 inh	Lmaj promast
CS(=O)(=O)N(CC(=O)N/N=C/c1cc([N+](=O)[O-])ccc1Cl)c1ccccc1	n	n	n	n	n
O=C(Nc1ccc(O)c(C(=O)O)c1)Oc1ccccc1	n	x	n	n	x
Cc1ccc(NC(=O)CN2C(=O)NC3(CCCC3)C2=O)c(Cl)c1	n	x	n	-84	x
COC(=O)c1cc2c(ccn2-c2ccc(F)cc2)n1CC(C)C	n	n	n	n	98
O=C1CCC(C(=O)N(Cc2cccs2)C2(C(=O)NC3CCCCC3)CCCCC2)N1 (stereo not given)	n	n	n	n	n
COc1cc2c(cc1OC)CN(c1nc(CN3CCCC3)nc3sc(C)c(C)c13)CC2	n	n	69	n	n
Cc1ccc(C(=O)N/C(=C\c2ccc(Cl)cc2)C(=O)NCCCN2CCOCC2)cc1	n	n	n	n	n
CCN(CC)c1nc2c3c(nc4c(c3c1C#N)CC(=O)N4c1ccc(Cl)cc1)NC(C)=N2	n	n	n	n	56
Cc1ccc(Cn2ncc3c(N4CCN(Cc5ccc(Cl)cc5)CC4)ncnc32)cc1	n	n	n	n	68.9
COc1cccc(NC(=O)Nc2nnc(Cc3ccccc3F)s2)c1	n	x	n	-67.5	x
COCCn1c(C)cc(C(=O)COC(=O)c2ccccc2Br)c1C	n	n	n	-90	n
Cc1cc(NC(=O)/C=C/c2ccc(F)cc2)n(-c2nc3ccccc3[nH]2)n1	n	n	n	n	n
COC(=O)c1ccc(COc2cccc3c2OC(C)(C)C3)cc1	n	x	n	n	x
CC(=O)c1cc2c(cc1NC(=O)CSc1nc3ccccc3o1)OCO2	86	n	n	n	n
CC(=O)N1N=C(c2ccccc2O)OC1(C)CC(=O)Nc1ccccc1 (stereo not given)	n	n	n	n	60
Cc1ccc2nc(C)c3c(c2c1)SCC3	n	x	n	n	x
C=CCNc1nc(N)c([N+](=O)[O-])c(NCCO)n1	n	x	n	n	x
Cc1nnc(NC(=O)c2ccc(S(=O)(=O)C(F)F)cc2)s1	n	x	n	n	x
Cc1c(Cl)ccc2c1NC(=O)C21NC(CCC(N)=O)[C@H]2C(=O)N(c3ccc(Cl)cc3)C(=O)[C@H]21 (stereo not given in full)	56.5	n	n	n	n
Cc1c(C)c2ccc(OC(C)C(=O)NCCc3c[nH]c4ccccc34)cc2oc1=O (stereo not given)	n	x	n	n	x
Cc1ccc(C)c(N2C(=O)CC(Cc3ccccc3)C2=O)c1 (stereo not given)	n	x	n	n	x
CCCNC(=O)c1ccc2c(=O)c(O)c(-c3ccc(F)cc3)[nH]c2c1	n	x	n	n	x
O=C(Nc1ncccc1Cl)c1ccccc1F	n	n	n	n	72.2
COc1ccc(CN2CCNC(=O)C2CC(=O)N2CCCCO2)c(OC)c1 (stereo not given)	n	n	n	n	n
CCOc1ccc(C(C)=O)cc1COc1cccnc1[N+](=O)[O-]	n	x	n	n	x
SMILES	HSF1 activator	Hsp70 activator	T cruzi inh	HSF1 inh	Lmaj promast
COc1ccc(-c2noc(CCCC(=O)Nc3ccc(C(N)=O)cc3)n2)cc1OC	n	x	n	n	x
CCC(C)(C)n1nnnc1C(c1cccnc1)N1CCCC(C)C1 (stereo not given)	n	n	n	n	87
C[C@@H](C(=O)Nc1nc2ccccc2s1)N1C(=O)C2CC=CCC2C1=O (stereo not given in full)	n	n	n	n	n
NC(=O)[C@H]1CC2(CC(c3cccc(NC(=O)CC(c4ccccc4)c4ccccc4)c3)=NO2)CN1C(=O)CC(c1ccccc1)c1ccccc1 (stereo not given in full)	n	x	n	n	x
CCOC(=O)N1CCN(C(=O)c2c(N)no[n+]2[O-])CC1	n	n	n	n	n
O=C(Oc1oc(-c2ccco2)nc1C=Nc1ccccc1)c1ccoc1	n	n	n	-81.3	n
COc1ccc2c(c1)CCC1=C2NC(=S)NC1c1ccc(N(C)C)cc1 (stereo not given)	n	n	66	n	90
CCN1CCN(C(=O)C2c3cc(OC)c(OC)cc3C(=O)N(C)C2c2ccc(SC)cc2)CC1 (stereo not given)	n	n	n	n	76
CCN1CCCC1CN(Cc1cc2c(C)cc(C)cc2[nH]c1=O)C(=O)NC1CCCCC1 (stereo not given)	n	n	n	n	59
O=C(O)c1cc2nc3c(c(C(F)(F)F)n2n1)CCCC3	n	n	n	n	n
COC(=O)C1=C(N)OC2=C(C(=O)CC(C)(C)C2)C1c1cc2c(cc1Cl)OCO2 (stereo not given)	n	x	n	n	x
CCc1cc(C(=O)OC)c(NC(=O)CC2NCCNC2=O)s1 (stereo not given)	n	n	n	n	n
Cc1ccc(NC(=S)N(Cc2cccs2)Cc2cc3cccc(C)c3[nH]c2=O)cc1	u	n	n	n	91.9
COC(=O)C(CC(C)C)NC(=O)C(Cc1ccccc1)NC(=O)C1CCCN1C(=O)OC(C)(C)C (stereo not given)	n	n	n	n	n
CCOC(=O)[C@@H]1[C@H]2COc3ccccc3[C@@H]2N2C(=O)N(c3cccc(Cl)c3)C(=O)[C@@]12C	n	x	n	n	x
CCOC(=O)Cc1csc(NC(=O)c2ccc3ncsc3c2)n1	n	x	n	n	x
CN(C)CCNCc1ccc(OC2CCCC2)cc1	x	n	x	x	50
COCCNC(=O)CSCc1cc(C)cc(C)c1	n	n	n	n	n
Cc1cccc(C(=O)Nc2ccc(C(=O)/C=C/c3ccncc3)cc2)c1	91.8	x	n	n	x
Cc1ccc(N2C(=O)NC(NS(=O)(=O)c3ccccc3)(C(F)(F)F)C2=O)cc1C (stereo not given)	n	x	n	n	x
O=C(Cc1cccc(C(F)(F)F)c1)NCc1cccc(Cl)c1	n	n	n	n	n
N#Cc1nc(-c2cccc(Cl)c2)oc1NCc1cccnc1	n	n	n	n	100
CCOC(=O)C1=C(C)NC(C)=C(C(=O)OCC)C1C(=O)OCC(=O)N(C)C	n	x	n	n	x
CCOC(=O)C1=C(Cc2ccc(Cl)cc2)C(=O)c2ccccc2C1=O	x	n	x	x	91
Cc1cc(Cl)ccc1C(=O)C1CCCN(C(=O)c2cscn2)C1 (stereo not given)	n	n	n	n	n
SMILES	HSF1 activator	Hsp70 activator	T cruzi inh	HSF1 inh	Lmaj promast
CN(C)CCC1CCN(c2cc(C#N)c(C#N)cc2[N+](=O)[O-])CC1	n	n	78.8	n	55.2
CCCNC(=O)c1ccc2c(=O)c(O)c(-c3cccc(Br)c3)[nH]c2c1	n	x	n	-52.2	x
CC(C)(C)C1CCC(OCC(O)CN2CCN(Cc3ccccc3)CC2)CC1 (stereo not given)	n	n	57.1	n	91.4
CCCc1sc(N/N=C/c2ccccn2)nc1-c1ccc(F)cc1	n	n	54.8	n	96.2
CCOC(=O)C(Oc1ccc2c(-c3ccccc3)cc(=O)oc2c1C)c1ccccc1 (stereo not given)	n	n	n	n	100.2
CCCOc1ccc(CNCCCOCC)cc1OC	n	n	63	n	70
NCCCCCc1nnc(SCc2ccc(Cl)c(Cl)c2)o1	n	n	n	n	100
Cc1ccc(-c2nc3ccccc3c(C(=O)NCc3cccs3)c2C)cc1	n	n	n	n	n
O=C(NCCN1CCOCC1)c1cc2cc([N+](=O)[O-])ccc2s1	n	n	n	n	66
